Data from the EternaBench riboswitch data.

Test system: MS2 coat protein
Test: apparent Kd, MS2 coat protein; higher = weaker binding; RNA-MaP array; FMN 200 µM where present
In short: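 Green signal from SNAP-549-labelled MS2 coat protein was normalised to red-channel RNA signal and to the median Fmax of control clusters. The protein was titrated from 0.7 or 1.5 nM, doubling to 3 µM, without and then with constant ligand, over designs transcribed by stalled E. coli RNA polymerase on Illumina sequencing-chip clusters, in 100 mM Tris-HCl pH 7.5, 80 mM KCl, 4 mM MgCl2, BSA, DTT, yeast tRNA and Tween-20. The apparent Kd is the median of filtered per-cluster binding-curve fits.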

[1] = designed as: OFF switch for flavin mononucleotide, no ligand
[2] = ligand present: flavin mononucleotide, designed as: OFF switch for flavin mononucleotide
[3] = designed as: ON switch for flavin mononucleotide, no ligand
[4] = ligand present: flavin mononucleotide, designed as: ON switch for flavin mononucleotide

Sequence	apparent Kd [1] [nM]	apparent Kd [2] [nM]	apparent Kd [3] [nM]	apparent Kd [4] [nM]
UGAUAGGACAGAGGAUAUACGUAUAAUUACCUCUACAUGAGGAUCACCCAUGUAGAAGGCUGUCCUAUCUAAGUCGGAAACGAC	5.99	6.88		
GGUCCAUCAUGAGGAUAUGGCACCUUAUUGGUGCCAGAAGGCAUGUCUUUAGACAUGAGGAUCACCCAUGUAAUAAAUUGGACC			1150	76.5
AGUAGAUCAGGAUAUACAUAAAUGAUAAUUAUGUAACUUCAACAUGAGGAUCACCCAUGUAGAAGGGAUCUACA	16.3	15		
UUUUAACAUGAGGAUCACCCAUGUGAGGAUAUCGAAAUUUAUAUUAAUAUUUAUUAAACGAGAAGGCACAUUUU	82.2	80.7		
AAACACGGCGAACCGGCGUUCGUACAUGAGGAUCACCCAUGUCAGGAUAUCUCGAUCUUUGAAUGAGAGAAGGGACAGGAUCCU	700	375		
ACAUUGCGAGGAUAUACAUGAGGAUCACCCAUGUGGUAGCAGAUACGGUAGGGCUAGUGUAGAAGGUGUCAUGG	112	96.3		
GGUGUCGCAUGAGGAUAUGGUCAGCUUUGCUGACCAGAAGGCAUGUCGAUAGACAUGAGGAUCACCCAUGUAGUAAAGACACCA			990	72.7
AUUUUUUGUCAUGUACAUGAGGAACAUGAGGAUCACCCAUGUAGAAGGAAUUUUUUUAAGUUUAGUUAGGAUAUACAUAUAUUA	47.7	28.6		
UCAAGUAUGUAGGAUAUCGAUGUCUACGGACAUCGAGAAGGACGUACAUGAGGAUCACCCAUGUAACUUGCAUG	464	188		
CGCAUGCGUAGAAUUAGCUGCUGACAGGAUAUGACAUGAGGAUCACCCAUGUGAUUUAAGAAGAGUCAGAAGGGUCACGAUGCG	7.8	13.5		
GCAACGCCUGACAUGAGGAUCACCCAUGUUAGAUUGUUAUGUCAGGAUAUAGUCUCGAAACGAGACUAGAAGGGAUAUGUUGCU			888	122
CGCUACACCCAGAAGGACAUGAGGAUCACCCAUGUAGGAUAUGGGAGACACAGUCCCAUGUAGAGAAACUACGCUAGUGUAGCG			200	81.4
GGUGCAUGUGAGAAGGCGAUCAUGAAACAUGAUCGAGGAUAUCAUGUAAACAUGAGGAUCACCCAUGUAUGGGAAAAGUGCACC			97.9	10.1
GGUCCAACAUGAGGAUAUAGCACCUUAUUGGUGCUAGAAGGCGUGUCGGUAGACAUGAGGAUCACCCAUGUAAUACAUUGGACC			218	28.5
GUGUACUGAGGAUAUGCUGGAAUCUAGCGAAGCUAGGUUCCACAUGAGGAUCACCCAUGUAGAAGGCGGUACAC	34.2	13.7		
AAAAGACAUGAGGAUCACCCAUGUCUUCGGACAUGAGGAUAUGUACAGACUUCGGUCUGUACAGAAGGCAUGUCAA			39.8	17.2
GUGUAGACAGGAUAUGCUUUGAGCGUAUGAGAGUAGGCUCGACAUGAGGAUCACCCAUGUAGAAGGGUCUACAC	12.4	13.2		
GAAUUACAUGAGGAUCACCCAUGUGAGGAUAUCGAUGUAACUAGCAGCGUGCGGGACUCGAGAAGGCACUUGGA	39.1	67.5		

Sequence	apparent Kd [1] [nM]	apparent Kd [2] [nM]	apparent Kd [3] [nM]	apparent Kd [4] [nM]
UUUUAACAUGAGGAUCACCCAUGUGAGGAUAUCGAUUUUUAUAUUAAUAUUAAUAAAACGAGAAGGCACAUUUU	123	79.3		
UGGACGGGAGGAUAUACAUGAGGAUCACCCAUGUAAAAUUGUAUAAUAUAUAGUUCGUGUAGAAGGUUUGUUUU	49.6	44.7		
CCGUAGGGAGGAUAUCCAAUAUAUGACAUGAGGAUCACCCAUGUUUCCACUCGUACCUCCGGAGAAGGCCCAUCCC	24.9	22.3		
CGCUGGACUGAGAAGGCCAUGUGGGACGCGAACAGUGAUGUUAGGGCAUGGAGGAUAUCAGACAUGAGGAUCACCCAUGUAACC			392	38
ACCAUUUACUAAUCGUCUAUACAUGAGGAUCACCCAUGUUAUGAGGAUAUCGUCGUGAAACACGACGAGAAGGCAUAGCAUUCG	32.2	132		
AGGCUAUUAGGAUAUACAUGAGGAUCACCCAUGUCGAUCUACAGGCUACGGCACGGCAGUAGAAGGAAUGGCCG	15.7	16.7		
GCCAUCGCAUGAGGAUAUGCUCCGGUUUCCGGAGCAGAAGGCGUGUCAUAAGACAUGAGGAUCACCCAUGUAGUUAAGAUGGCA			246	10.6
ACAUACUAUCGAGGAUAUCGGUAAGAAAAGUUACGAGAAGGCGAUUAUAAAUUUAUAUUAUUAUACAUGAGGAUCACCCAUGUA			20.9	21.3
GAAGCACAUGAGGAUCACCCAUGUGAGGAUAUCCGUCUGGUCCGGCCGGGCCAGUACCGGAGAAGGCGCGUCGA	34.7	29.7		
CUUUCGUUAGCAGGAUAUGGACAGGCCUGUCCGUCUUGAGUCUGUAACAUGAGGAUCACCCAUGUCCAGAAGGGCUCGAAGGGA	8.04	15		
GGAAGAAUGAUACCUUUUUAUUACAUGAGGAUCACCCAUGUGCAGGAUAUCGAUUAUUAUAGUUUCGAGAAGGGCAAGAAUUGU	19.7	52.4		
UGGUACUAGGGAGGAUAUGGGCAGAUACAUGAGGAUCACCCAUGUUUAAGAAUGCCGAGAGGCAACUAGAAGGCCCUAGUACCU			553	25.5
ACAAAUGGAGGAUAUACAUGAGGAUCACCCAUGUUUAUCCUACAUGUGUGAUAAUAAUGUAGAAGGCCAUUUGA	19.7	13.2		
ACAAAUGGAGGAUAUACAUGAGGAUCACCCAUGUAUAUCCUACAUAUGUGAUCUUUAUGUAGAAGGCCAUUUGA	12.2	11.5		
GAUUCACAUGAGGAUCACCCAUGUCGUAAUAUGGGAGGAUAUACGUGGACCGUAGUCCGCGUAGAAGGCCUAAUUG			172	36.6
ACCCAGUUUUGCACUACAUGAGGAUCACCCAUGUGAGCGAGCAGAAGGACGAUGGGUGGAAAAUCGUAGGAUAUGCACUGGGUA			47.2	12.6
CACGUGUAAGGAUAUGACAAUGGUAUCUUCGGAUACCAUUGUCAGAAGGUACAUGAGGAUCACCCAUGUAACAC	16.1	26.8		
GUAGCUAUCGCAGGAUAUCCUCAGGCGAAAGCCACAUGAGGAUCACCCAUGUAAAUAAAGUAUUUGGAGAAGGGCGAUAGCUAC			710	36.1
